Compounds with a hit are over-represented: about 1.6% of the library has one in this group of screens.
FLuc inh counter: firefly luciferase enzyme inhibitors, primary screen, artefact control for luciferase-based inhibitor screens, biochemical, luminescence, ATPLite; Luciferin 4-monooxygenase (Photinus pyralis), P08659; 10 min; inhibition, % at 10 µM; actives 1.5% (n = 200,000); AID 1006, 2008;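 active = inhibition above about 50% when tested at 10 µM, limit read from the data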
Target sequence (P08659 whole entry, looked up): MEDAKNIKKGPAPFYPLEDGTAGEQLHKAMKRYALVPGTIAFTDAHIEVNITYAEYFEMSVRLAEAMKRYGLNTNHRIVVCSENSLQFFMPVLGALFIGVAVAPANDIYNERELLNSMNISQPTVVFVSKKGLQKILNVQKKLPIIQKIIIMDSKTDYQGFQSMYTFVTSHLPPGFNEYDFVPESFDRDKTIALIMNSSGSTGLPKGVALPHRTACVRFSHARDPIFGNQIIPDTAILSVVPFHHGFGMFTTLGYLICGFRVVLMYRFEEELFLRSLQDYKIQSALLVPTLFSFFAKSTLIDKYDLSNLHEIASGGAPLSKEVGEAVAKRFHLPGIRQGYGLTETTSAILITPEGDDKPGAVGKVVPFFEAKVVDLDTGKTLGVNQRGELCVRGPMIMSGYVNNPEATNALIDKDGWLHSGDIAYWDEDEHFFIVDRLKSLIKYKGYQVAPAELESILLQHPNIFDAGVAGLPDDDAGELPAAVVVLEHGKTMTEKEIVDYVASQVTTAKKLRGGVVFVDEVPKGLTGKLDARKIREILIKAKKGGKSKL
Platelet DG rel: inhibitors of platelet dense granule secretion, primary screen, cell-based, MLPCN, human platelets. human platelet-rich plasma, SFLLRN dense granule ATP release, luminescence. inhibition, %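 (compounds screened at 7.5 µM in platelet-rich plasma)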. actives 0.22% (n = 300,000);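 active = mean replicate score, as percent of positive control, at or above 50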
FLuc act counter: FLuc activators, initial screening, artefact control for FLuc-dependent activation tests, biochemical, ATPlite luminescence; Luciferin 4-monooxygenase (Photinus pyralis), P08659; AID 1027, 2008; activation factor at 10 µM; 200,000 tested, under 10 active; ATPlite luciferase biochemical, 10 min; 0 = ATP-free wells, 1 = DMSO control;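 active = luciferase activation factor, scaled between plate controls, of at least 2 with compound at 10 µM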
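Assay system: Luciferase/luciferin detection reagent, cell-free biochemical luciferase assay / Read-out: luciferase activation / Benchmarks: No-ATP low control, compound-free enzyme-plus-ATP high control / Medium: PBS buffer for ATP / Detection: luminescence measurement of luciferase light output / Schedule: 10 min at ambient temperature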
C8 TRAIL sens: viability loss with TRAIL in NB7+C8 cells, primary screen, TRAIL sensitizer project, cell-based, ATPlite luminescence; inhibition (viability loss, TRAIL sensitization), % at 10 µM; actives 1% (n = 360,000); AID 624354, 2012;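 active = compounds causing at least 50% loss of cell viability in the single-dose screen, relative to plate controls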
PPC-1+TRAIL kill: compounds killing PPC-1 cancer cells with TRAIL present, primary screen, TRAIL potentiator project, ATPLite luminescence, uHTS; PPC-1 cells + TRAIL, ATPLite viability luminescence; cell killing (% activity), % at 4 µM or 5 µM; actives 0.41% (n = 220,000); AID 1443, 2008;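 active = cell killing above 50% in the first pass at 4 µM, then a duplicate retest at 5 µM averaging 50% or more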;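 note: plate controls were cells with TRAIL plus DMSO for no effect and medium-only wells lacking cells for full effect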
* marks the source's active call; other numbers are inactive results; . = no result shown; ! = repeats disagree.

SMILES | FLuc inh counter | Platelet DG rel | FLuc act counter | C8 TRAIL sens | PPC-1+TRAIL kill
S=C(c1ccc(-c2ccc(Br)cc2)o1)N1CCCCC1 | 59* | 14 | 0.4 | 14 | .
Fc1ccc(Nc2ccc3ccccc3n2)c(F)c1 | 70* | 26 | 0.3 | 40 | 28
O=C(NCC1CC1)c1ccc2sc([C@@H]3O[C@H](CO)[C@H](O)[C@H](O)[C@H]3O)nc2c1 | . | . | . | -5 | .
COc1ccc(C(O)c2ncc(-c3ccccc3C)[nH]2)cc1F (stereo not drawn) | . | . | . | -8 | .
Cc1ccc(S(=O)(=O)CCC(=O)OCC(=O)Nc2cccc(S(=O)(=O)N3CCCCC3)c2)cc1 | . | . | . | -1 | .
CCOc1ccc(C(=O)NC2=NCCS2)cc1 | 52* | -4 | 0.5 | . | 29
CCCCNC(=O)Nc1ccc(Br)cn1 | 0 | 53* | 1 | -5 | 5
COc1ccc(NC(=O)C(c2ccncc2)n2c(=O)c(-c3ccccc3)nc3ccccc32)cc1 (stereo not drawn) | . | . | . | 6 | .
O=C(/C=C/Nc1ccc(F)cc1F)c1cccs1 | 98* | 36 | 0 | 93* | 63*
Cc1ccc(NC(=O)CSc2ccc(-c3ccc4c(c3)OCO4)nn2)cc1F | 7 | -37 | 0.9 | 55* | 29
O=C(/C=C/c1ccc(Cl)cc1)NC(=S)Nc1ccccc1C(=O)O | . | -2 | . | -42 | -5
CC(=O)Nc1ccc(C(=O)N(C)c2ccccc2)cc1 | -5 | 77* | 1.1 | -12 | -21
COc1ccc(-c2cn3nc4c(nc3n2)CCCC4)cc1 | 68* | . | 0.3 | -2 | 10
COc1cccc(/C=N/Nc2nc(-c3cccnc3)nc3ccccc23)c1 | . | 42 | . | 27 | 25
CCCC(=O)N1CCCC1(C)C(=O)Nc1ccc(OC(F)F)cc1 (stereo not drawn) | . | . | . | -3 | .
O=C1c2ccc3c4c(ccc(c24)C(=O)N1c1cccc(O)c1)CC3 | -4 | 1 | 1 | 1 | 4
Cc1cc(C)c2oc(-c3cccc(N)c3)nc2c1 | . | -8 | . | 16 | .
O=C(O)CSCC(=O)Nc1ccc(Cl)cc1C(F)(F)F | -9 | -5 | 1.1 | 4 | 14
O=C(Nc1ccc(CN2CCOCC2)cc1)c1cc2ccccc2o1 | 60* | -3 | 0.4 | 43 | 28
Cc1cc(C(=O)N/N=C/c2cccc(OC(=O)c3ccco3)c2)n[nH]1 | 12 | 7 | 0.9 | 10 | 13
CCN1CCN(C(=O)/C=C/c2ccc(C(C)C)cc2)CC1 | . | 5 | . | -1 | .
O=C(C[C@H]1C(=O)N(c2ccccc2)C[C@@H]1Cc1ccccc1)Nc1ccccc1 | . | . | . | 6 | .
COc1ccccc1N(Cc1ccccc1)S(=O)(=O)c1cccc(C(=O)Nc2cc(C)ccn2)c1 | . | -19 | . | 61* | .
Cc1cc2nc(-c3ccccc3)c(Cc3ccsc3)n2c(C)c1Br | . | . | . | 10 | .
COc1ccccc1NC(CC(=O)c1ccccc1)C(=O)OCC(=O)c1ccc(C)c(C)c1 (stereo not drawn) | 1 | -8 | 1 | 58* | 29
SMILES | FLuc inh counter | Platelet DG rel | FLuc act counter | C8 TRAIL sens | PPC-1+TRAIL kill
COC1=CC(=O)C=C(OC)C1=O | . | . | . | -19 | .
FC(F)(F)c1cccc(-c2nc3nc(Cl)c(Cl)nc3[nH]2)c1 | . | 6 | . | 53* | 29
CCOC(=O)c1[nH]c2ccc(C)cc2c1N | 51* | 13 | 0.5 | -2 | 21
Cc1csc(C(C#N)C(=O)c2cc3ccccc3o2)n1 (stereo not drawn) | 88* | 1 | 0.1 | 59* | 34
CCOc1ccc(NC(=O)CCC(=O)Nc2nnc(CC)s2)cc1 | . | 5 | . | 22 | .
CC(=O)Oc1ccc2c(c1)C(=O)c1ccccc1CO2 | 66* | 1 | 0.3 | 1 | -8
COc1ccc(C(=O)Nc2ccc(C3(C#N)CCCC3)cc2)cc1 | 19 | 4 | 0.8 | 30 | 9
CCOC(=O)c1c(C)c(-c2ccccc2)n(CC(=O)N2CCCC2)c1C | -8 | 56* | 1.1 | 3 | -8
c1ccc(Nc2nc3ccccc3o2)cc1 | 58* | 5 | 0.4 | 36 | 28
CCCCn1c(/N=C/c2ccc(N(C)C)cc2)nc2ccccc21 | 61* | 1 | 0.4 | -10 | -3
C/C(=N\NC(=O)c1ccn[nH]1)c1cn(C)nc1C | 54* | -5 | 0.5 | 27 | 5
CCc1ccc(-c2cc(-c3n[nH]c(=S)n3CC)c3ccccc3n2)cc1 | 64* | -1 | 0.4 | . | 44
Cc1ccc(Nc2nnc(SCC(=O)c3c(N)n(C4CC4)c(=O)[nH]c3=O)s2)cc1C | . | . | . | 55* | .
O=[N+]([O-])c1ccc(Nc2ccccc2)c2nonc12 | . | -2 | . | -6 | .
CCC(=O)Nc1ccc2c(c1)OC[C@@H](C)N(Cc1cccc(F)c1)C[C@@H](C)[C@@H](OC)CN(C)C2=O | . | . | . | -5 | .
CCOC(=O)C1=C(O)/C(=C/c2cn(CC(=O)NCC3CCCO3)c3ccccc23)SC1=Nc1ccc(C)cc1 (stereo not drawn) | . | . | . | 57* | .
COc1ccccc1NC(CC(=O)c1ccccc1)C(=O)OCC(=O)c1ccc(C)cc1 (stereo not drawn) | -3 | -4 | 1 | 65* | 0
O=C(N/N=C/c1ccccc1)c1[nH]ncc1Br | 70* | 40 | 0.3 | 27 | 12
COC(=O)c1c(C)[nH]c(C(=O)OC(C)C(=O)NC2CCCCC2C)c1C (stereo not drawn) | . | . | . | -1 | .
COC(=O)[C@@]12C[C@@H](CC(=O)NCC3CCCCC3)C(=O)N(Cc3ccco3)C1=CCC(C)(C)C2 | . | . | . | 10 | .
COc1ccc(Cl)cc1C(=O)Nc1ccc2c(c1)OCCO2 | . | 1 | . | 52* | .
COC(=O)c1cccc(NC(=O)c2cc3ccccc3o2)c1 | . | 14 | . | 50* | .
CCN(CC)c1ccc(/C=N/NC(=O)c2ccco2)c(O)c1 | . | 21 | . | 45 | 47
C(=N\Nc1nncc2ccccc12)/c1ccccn1 | . | 35 | . | 81* | .
O=C(Nc1ccc2c(c1)OCO2)C1Cc2c(-c3ccc4c(c3)OCO4)ccnc2O1 (stereo not drawn) | . | . | . | 11 | .
SMILES | FLuc inh counter | Platelet DG rel | FLuc act counter | C8 TRAIL sens | PPC-1+TRAIL kill
COc1ccccc1/C=C/C1(C(=O)NC2CCCC2)CC(=O)N1c1ccc(F)cc1 (stereo not drawn) | -7 | 0 | 1.1 | 92* | 7
Cc1onc(C(=O)N2CCN(C(c3ccccc3)c3ccccc3)CC2)c1[N+](=O)[O-] | -14 | -5 | 1.1 | 91* | 13
Fc1cccc(/C=N/Nc2nncc3ccccc23)c1 | . | 24 | . | 84* | .
CC1(C(=O)NS(=O)(=O)c2ccc(F)cc2F)CCN1C(=O)C/C=C/c1ccccc1 (stereo not drawn) | . | . | . | 9 | .
COc1cccc(CNC(=O)c2cc(S(=O)(=O)N3CCCCC3)ccc2C)c1 | . | . | . | 8 | .
CN(C)c1ncnc2c1nnn2C1OC(CO)C(O)C1O (stereo not drawn) | . | . | . | 48 | .
Cc1cc(C)c(C)c(S(=O)(=O)N2CCNC(=O)C2)c1C | . | . | . | 1 | .
Cc1ccc(C(=O)c2no[n+]([O-])c2C(=O)c2ccc(C)cc2)cc1 | -3 | -1 | 1 | 93* | 10

Screens: PubChem, several laboratories
